pKi: −log10 of the molar value.
Columns and labels:
OVCAR-3 = experiment: Growth inhibition of human OVCAR3 cells assessed as cell growth at 10^-5 M after 48 hrs by sulforhodamine B assay relative to control; type: functional; details: OVCAR-3, 48 h, read-out: Activity
Summary of the method: (§1)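 NCI-60 single-dose screen at 10^-5 M. Cells grown in RPMI 1640 with 5% FBS and 2 mM L-glutamine, plated at 5,000–40,000 cells/well according to doubling time, and preincubated 24 h at 37°C, 5% CO2. Compound dissolved in DMSO and added. Exposure 48 h. Adherent cells fixed with cold TCA (10% final), suspension cells with 16% final TCA. Read-out is 0.4% SRB staining, dye solubilised in 10 mM Tris, absorbance at 515 nm. Percent growth is calculated against the time-zero plate and untreated control.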

UACC-62 = experiment: Growth inhibition of human UACC62 cells assessed as cell growth at 10^-5 M after 48 hrs by sulforhodamine B assay relative to control; type: functional; details: UACC-62, 48 h, read-out: Activity
Summary of the method: (§2)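 NCI-60 single-dose screen, 10^-5 M final. Cells grown in RPMI 1640 with 5% FBS and 2 mM L-glutamine, seeded at 5,000–40,000 cells/well by doubling time. Preincubated 24 h at 37°C, 5% CO2. Compound in DMSO, diluted in medium with gentamicin, then 48 h exposure. Fixed with cold TCA, SRB stained, A515 read. Percent growth vs untreated control, time-zero plate corrected.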

UACC-257 = experiment: Growth inhibition of human UACC257 cells assessed as cell growth at 10^-5 M after 48 hrs by sulforhodamine B assay relative to control; type: functional; details: UACC-257, 48 h, read-out: Activity; summary of the method: as §2
SK-MEL-2 = experiment: Growth inhibition of human SK-MEL-2 cells assessed as cell growth at 10^-5 M after 48 hrs by sulforhodamine B assay relative to control; type: functional; details: SK-MEL-2, 48 h, read-out: Activity; summary of the method: as §1
Malme-3M = experiment: Growth inhibition of human MALME-3M cells assessed as cell growth at 10^-5 M after 48 hrs by sulforhodamine B assay relative to control; type: functional; details: read-out: Activity; summary of the method: as §1
SNB-75 = experiment: Growth inhibition of human SNB75 cells assessed as cell growth at 10^-5 M after 48 hrs by sulforhodamine B assay relative to control; type: functional; details: SNB-75, 48 h, read-out: Activity; summary of the method: as §1
SF-539 = experiment: Growth inhibition of human SF539 cells assessed as cell growth at 10^-5 M after 48 hrs by sulforhodamine B assay relative to control; type: functional; details: SF-539, 48 h, read-out: Activity; summary of the method: as §1
SF-295 = experiment: Growth inhibition of human SF295 cells assessed as cell growth at 10^-5 M after 48 hrs by sulforhodamine B assay relative to control; type: functional; details: SF-295, 48 h, read-out: Activity; summary of the method: as §1
KM12 = experiment: Growth inhibition of human KM12 cells assessed as cell growth at 10^-5 M after 48 hrs by sulforhodamine B assay relative to control; type: functional; details: KM12, 48 h, read-out: Activity; summary of the method: as §1
NCI-H460 = experiment: Growth inhibition of human NCI-H460 cells assessed as cell growth at 10^-5 M after 48 hrs by sulforhodamine B assay relative to control; type: functional; details: NCI-H460, 48 h, read-out: Activity; summary of the method: as §1
NCI-H322M = experiment: Growth inhibition of human NCI-H322M cells assessed as cell growth at 10^-5 M after 48 hrs by sulforhodamine B assay relative to control; type: functional; details: read-out: Activity; summary of the method: as §1
NCI-H23 = experiment: Growth inhibition of human NCI-H23 cells assessed as cell growth at 10^-5 M after 48 hrs by sulforhodamine B assay relative to control; type: functional; details: NCI-H23, 48 h, read-out: Activity; summary of the method: as §1
HOP-92 = experiment: Growth inhibition of human HOP92 cells assessed as cell growth at 10^-5 M after 48 hrs by sulforhodamine B assay relative to control; type: functional; details: HOP-92, 48 h, read-out: Activity; summary of the method: as §1
A549 = experiment: Growth inhibition of human A549 cells assessed as cell growth at 10^-5 M after 48 hrs by sulforhodamine B assay relative to control; type: functional; details: A549, 48 h, read-out: Activity; summary of the method: as §1
K562 = experiment: Growth inhibition of human K562 cells assessed as cell growth at 10^-5 M after 48 hrs by sulforhodamine B assay relative to control; type: functional; details: K562, 48 h, read-out: Activity; summary of the method: as §1
Vitamin D3 receptor = target: T1, Vitamin D3 receptor (Homo sapiens, UniProt P11473); experiment: Inhibition of human vitamin D3 receptor
T1 sequence (P11473 whole entry): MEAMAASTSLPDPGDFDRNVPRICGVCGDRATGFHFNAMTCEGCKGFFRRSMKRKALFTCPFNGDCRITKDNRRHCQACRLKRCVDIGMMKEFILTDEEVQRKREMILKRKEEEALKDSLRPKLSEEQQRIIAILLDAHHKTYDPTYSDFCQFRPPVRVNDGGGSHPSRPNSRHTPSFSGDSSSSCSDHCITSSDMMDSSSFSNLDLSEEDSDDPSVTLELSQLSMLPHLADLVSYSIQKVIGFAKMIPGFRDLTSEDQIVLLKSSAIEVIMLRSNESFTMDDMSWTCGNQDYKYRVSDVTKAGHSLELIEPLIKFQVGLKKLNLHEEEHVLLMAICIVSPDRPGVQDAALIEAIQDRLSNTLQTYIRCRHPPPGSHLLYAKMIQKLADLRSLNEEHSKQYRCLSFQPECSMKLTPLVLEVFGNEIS

CCRF-CEM = experiment: Growth inhibition of human CCRF-CEM cells assessed as cell growth at 10^-5 M after 48 hrs by sulforhodamine B assay relative to control; type: functional; details: read-out: Activity; summary of the method: as §1
[1] = target: Epidermal growth factor receptor (Homo sapiens, UniProt P00533); experiment: Inhibition of human EGFR
Sequence of Epidermal growth factor receptor (P00533 whole entry): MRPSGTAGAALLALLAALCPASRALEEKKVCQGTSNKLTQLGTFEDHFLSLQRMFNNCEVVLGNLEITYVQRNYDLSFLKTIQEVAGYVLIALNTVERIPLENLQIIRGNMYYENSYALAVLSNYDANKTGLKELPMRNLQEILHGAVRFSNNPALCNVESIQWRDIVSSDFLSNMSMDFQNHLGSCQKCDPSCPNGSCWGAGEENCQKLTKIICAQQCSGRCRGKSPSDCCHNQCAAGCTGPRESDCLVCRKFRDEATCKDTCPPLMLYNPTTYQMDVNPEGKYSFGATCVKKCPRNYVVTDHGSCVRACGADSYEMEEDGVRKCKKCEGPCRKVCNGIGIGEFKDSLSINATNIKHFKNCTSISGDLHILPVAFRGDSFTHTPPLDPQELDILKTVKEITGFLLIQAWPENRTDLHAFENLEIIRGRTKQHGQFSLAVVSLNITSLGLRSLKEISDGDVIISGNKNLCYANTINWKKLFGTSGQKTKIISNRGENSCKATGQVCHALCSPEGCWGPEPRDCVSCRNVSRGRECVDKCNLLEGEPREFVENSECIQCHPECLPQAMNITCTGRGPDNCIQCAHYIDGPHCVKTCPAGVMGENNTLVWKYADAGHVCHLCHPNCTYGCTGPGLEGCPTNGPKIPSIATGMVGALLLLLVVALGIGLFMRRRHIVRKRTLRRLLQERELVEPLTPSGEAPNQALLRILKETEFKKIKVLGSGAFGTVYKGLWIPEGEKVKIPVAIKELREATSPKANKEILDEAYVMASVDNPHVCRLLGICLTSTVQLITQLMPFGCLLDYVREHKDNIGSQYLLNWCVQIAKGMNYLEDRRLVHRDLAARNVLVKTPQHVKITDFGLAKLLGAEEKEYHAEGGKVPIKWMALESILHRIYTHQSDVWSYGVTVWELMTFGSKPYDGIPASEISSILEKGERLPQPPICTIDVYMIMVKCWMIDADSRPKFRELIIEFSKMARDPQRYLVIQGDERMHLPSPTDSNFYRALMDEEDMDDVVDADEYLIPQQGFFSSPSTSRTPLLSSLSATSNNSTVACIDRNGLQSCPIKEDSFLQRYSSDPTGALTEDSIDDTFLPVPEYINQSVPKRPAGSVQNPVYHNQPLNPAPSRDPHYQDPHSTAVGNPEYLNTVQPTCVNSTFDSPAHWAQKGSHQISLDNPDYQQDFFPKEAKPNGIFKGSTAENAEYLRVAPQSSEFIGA

SN12C = experiment: Growth inhibition of human SN12C cells assessed as cell growth at 10^-5 M after 48 hrs by sulforhodamine B assay relative to control; type: functional; details: read-out: Activity; summary of the method: as §1
TK-10 = experiment: Growth inhibition of human TK10 cells assessed as cell growth at 10^-5 M after 48 hrs by sulforhodamine B assay relative to control; type: functional; details: TK-10, 48 h, read-out: Activity; summary of the method: as §2
RXF 393 = experiment: Growth inhibition of human RXF393 cells assessed as cell growth at 10^-5 M after 48 hrs by sulforhodamine B assay relative to control; type: functional; details: RXF 393, 48 h, read-out: Activity; summary of the method: as §1

`Cc1ccc(-c2csc(=N)n2CC(=O)N2CCOCC2)cc1` was tested, and the growth at 10 µM (OVCAR-3) was 108%, the growth at 10 µM (UACC-62) was 98.1% and the growth at 10 µM (UACC-257) was 103%. It also gave a growth at 10 µM (SK-MEL-2) of 111%, a growth at 10 µM (Malme-3M) of 131% and a growth at 10 µM (SNB-75) of 90.6%. It also gave a growth at 10 µM (SF-539) of 100%, a growth at 10 µM (SF-295) of 83.6% and a growth at 10 µM (KM12) of 110%. For the same compound, the growth at 10 µM (NCI-H460) was 108%, the growth at 10 µM (NCI-H322M) was 111% and the growth at 10 µM (NCI-H23) was 97.3%. For the same compound, the growth at 10 µM (HOP-92) was 68.3%, the growth at 10 µM (A549) was 94.1% and the growth at 10 µM (K562) was 100%. The pKi (Vitamin D3 receptor) was 4.86, the growth at 10 µM (CCRF-CEM) was 101% and the pKi [1] was 4.64. It also gave a growth at 10 µM (SN12C) of 100%, a growth at 10 µM (TK-10) of 126% and a growth at 10 µM (RXF 393) of 94.5%.

With `CN1CCN(C(=O)Cn2c(-c3ccccc3)csc2=N)CC1` the growth at 10 µM (OVCAR-3) was 95.4%, the growth at 10 µM (UACC-62) was 85.9% and the growth at 10 µM (UACC-257) was 106%. For the same compound, the growth at 10 µM (SK-MEL-2) was 118%, the growth at 10 µM (Malme-3M) was 89.1% and the growth at 10 µM (SNB-75) was 56.5%. The growth at 10 µM (SF-539) was 98.7%, the growth at 10 µM (SF-295) was 65.9% and the growth at 10 µM (KM12) was 102%. It also gave a growth at 10 µM (NCI-H460) of 99.1%, a growth at 10 µM (NCI-H322M) of 90.2% and a growth at 10 µM (NCI-H23) of 90%. It also gave a growth at 10 µM (HOP-92) of 73.8%, a growth at 10 µM (A549) of 92% and a growth at 10 µM (K562) of 98.2%. It also gave a pKi (Vitamin D3 receptor) of 4.55, a growth at 10 µM (CCRF-CEM) of 97.6% and a pKi [1] of 4.38. The growth at 10 µM (SN12C) was 85.2%, the growth at 10 µM (TK-10) was 140% and the growth at 10 µM (RXF 393) was 97.3%.

From ChEMBL document CHEMBL2434944, “Novel acetamidothiazole derivatives: synthesis and in vitro anticancer evaluation” (Eur J Med Chem, 2013)
